The record followed here is ChEMBL document CHEMBL2169771, “Mechanistic aspects of the photodynamic inactivation of Candida albicans induced by cationic porphyrin derivatives” (Eur J Med Chem, 2012).

Calls of active or inactive are those of the source. No cut-off for these calls is given here.

Assay [1] relates to Candida albicans. Briefly: Antifungal activity against 10^6 CFU/mL Candida albicans PC31 assessed as cell survival at 5 uM preincubated for 30 mins in dark followed by irradiation measured after 30 mins. It counts as functional.
In assay [2] the test system is Nucleic Acid. Briefly: Binding affinity to Candida albicans PC31 DNA assessed as genomic DNA cleavage at 5 uM preincubated for 30 mins in dark followed by irradiation measured after 30 mins by agarose gel electrophoresis. It counts as nucleic-acid assay. In a few lines: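 PC31 cells (~10^7 CFU/mL in PBS) received 5 µM sensitizer for 30 min at 37 °C in the dark, then 30 min visible light (162 J/cm²). Genomic DNA was extracted with a commercial kit immediately after irradiation. It was run on 1% agarose in TBE (pH 8) at 2.9 V/cm for 2 h beside an irradiated control.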

The test system of assay [3] is Candida albicans. Briefly: Antifungal activity against 10^7 CFU/mL Candida albicans PC31 assessed as cell survival at 5 uM preincubated for 30 mins in dark followed by irradiation measured after 30 mins. It is filed as functional. In a few lines:
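C. albicans PC31 grown overnight in Sabouraud broth at 37 °C to stationary phase, then resuspended in 10 mM PBS pH 7.0 at ~10^7 CFU/mL. Incubated with 5 µM porphyrin for 30 min in the dark at 37 °C. Irradiated 30 min with visible light from a 150 W lamp, water-filtered (fluence 162 J/cm²). CFU counted on Sabouraud agar after ~48 h at 37 °C, plated in triplicate. Three separate experiments, mean ± SD.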

Assay [4] relates to Candida albicans. The assay is described as follows: Photocytotoxicity against Candida albicans PC31 assessed as change in cell morphology at 5 to 10 uM preincubated for 30 mins in dark followed by irradiation measured after 30 mins by transmission electron microscopy. It counts as functional, organism-based. Put shortly: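 PC31 suspensions (~10^7 CFU/mL) were given 5 or 10 µM sensitizer for 30 min in the dark at 37 °C, then irradiated 30 min with visible light (162 J/cm²). Cells were fixed in 4% formaldehyde/2% glutaraldehyde in 0.1 M cacodylate for 2 h, then post-fixed in 1% OsO4. They were acetone-dehydrated, Araldite-embedded, cut at 80–100 nm, stained with uranyl acetate and lead citrate, and imaged by TEM.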

Assay [5] has as its system Nucleic Acid. The assay is described as follows: Binding affinity to calf thymus DNA by spectrophotometric analysis. It counts as nucleic-acid assay. As to conditions: Bos taurus. Put shortly:
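Absorbance titration: concentrated calf thymus DNA stock was added to ~2 µM porphyrin in PBS. Apparent KDNA was calculated from the Soret-maximum absorbance change, assuming 1:1 stoichiometry and DNA in large excess, via a double-reciprocal fit (1/ΔA vs 1/[DNA]). Three separate experiments, mean ± SD.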

Assay [6] concerns Candida albicans. Briefly: Antifungal activity against 10^7 CFU/mL Candida albicans PC31 preincubated for 30 mins in dark followed by irradiation measured after 30 mins. It is filed as functional, organism-based. As to conditions: PC31, light or radiation study. Put shortly: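 IC50 was derived from PBS suspensions of PC31 (~10^7 CFU/mL) treated with 0.1–10 µM porphyrin for 30 min in the dark at 37 °C. Cells were then irradiated for 30 min with water-filtered visible light from a 150 W lamp. Survival was counted as CFU on Sabouraud agar after ~48 h at 37 °C.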

The test system of assay [7] is Nucleic Acid. Briefly: Binding affinity to calf thymus DNA assessed as reduction in electrophoretic DNA mobility at 20 uM after 1 to 5 hrs irradiation by agarose gel electrophoresis. Particulars: Bos taurus. It counts as nucleic-acid assay. In a few lines: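 Calf thymus double-stranded DNA (1.3 × 10^-4 M, in base pairs) mixed with 20 μM sensitizer in TE buffer (10 mM Tris-HCl, 1 mM EDTA, pH 7.6). Irradiated with visible light (90 mW/cm²) at room temperature for 1, 2, 3, 4 or 5 h. Samples then run on 1% agarose gels in TBE buffer (pH 8) at 2.9 V/cm for 2 h. Controls: DNA alone, DNA with sensitizer in dark, irradiated DNA.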

For assay [8], the system named is Candida albicans. Briefly: Photocytotoxicity against Candida albicans PC31 assessed as release of intracellular DNA and protein at 5 uM preincubated for 30 mins in dark followed by irradiation measured after 30 mins by UV-vis spectroscopic analysis. It is filed as functional, organism-based. Put shortly:
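PC31 cells (~10^7 CFU/mL in 2 mL PBS) were incubated with 5 µM porphyrin for 30 min in the dark, then irradiated 30 min with visible light (162 J/cm²). After centrifugation at 13,000 rpm for 5 min, supernatants were scanned by UV–visible spectroscopy, with absorbance at 260 nm taken as the release read-out. Freeze–thaw lysis in liquid nitrogen gave the positive control.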

The test system of assay [9] is Nucleic Acid. Briefly: Binding affinity to calf thymus DNA assessed as DNA cleavage at 20 uM after 2 hrs irradiation by agarose gel electrophoresis. It counts as nucleic-acid assay. As to conditions: Bos taurus. In a few lines:
(§1)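 Calf thymus DNA (1.3 × 10^-4 M, base pairs) was mixed with 20 µM sensitizer in TE buffer (10 mM Tris-HCl, 1 mM EDTA, pH 7.6). Mixtures were irradiated in open tubes with visible light (90 mW/cm²) at room temperature for 1–5 h; dark controls were included. Samples were run on 1% agarose in TBE at 2.9 V/cm for 2 h.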

The test system of assay [10] is Nucleic Acid. The assay is described as follows: Binding affinity to calf thymus DNA assessed as DNA cleavage at 20 uM after 1 hr irradiation by agarose gel electrophoresis. As to conditions: Bos taurus. It is filed as nucleic-acid assay. In a few lines: as §1
The test system of assay [11] is Nucleic Acid. The assay is described as follows: Binding affinity to calf thymus DNA assessed as DNA cleavage at 20 uM by agarose gel electrophoresis in absence of irradiation. As to conditions: Bos taurus. It counts as nucleic-acid assay. In a few lines:
as §1

Assay [12] concerns Nucleic Acid. The assay is described as follows: Binding affinity to calf thymus DNA assessed as DNA cleavage at 20 uM after 5 hrs irradiation by agarose gel electrophoresis. It counts as nucleic-acid assay. Particulars: Bos taurus. In a few lines: as §1

One may read the IC50 as the point on the concentration scale where inhibition reaches its midpoint. A lower IC50 goes with higher potency. For `C[n+]1ccc(-c2c3nc(c(-c4cc[n+](C)cc4)c4ccc([nH]4)c(-c4cc[n+](C)cc4)c4ccc([nH]4)c(-c4cc[n+](C)cc4)c4nc2C=C4)C=C3)cc1` [TMPYP4], the log10CFU/ml worked out at 5 in [1] and 3.5 in assay [3]. Also, the result in assay [2] and in assay [8] was inactive. For the same compound, the result in [4] and in assay [7] was Active. The compound also returned a Kapp in assay [5] of 4.4 ×10⁵ /M. The compound further yielded an IC50 in [6] of 0.41 µM.
In the case of `C[N+](C)(C)c1ccc(-c2c3nc(c(-c4ccc([N+](C)(C)C)cc4)c4ccc([nH]4)c(-c4ccc([N+](C)(C)C)cc4)c4nc(c(-c5ccc([N+](C)(C)C)cc5)c5ccc2[nH]5)C=C4)C=C3)cc1`, the log10CFU/ml in assay [1] stood at 5; in assay [3], 3.5. Moreover, the outcome in assay [2] and in assay [8] was inactive. Also, the outcome in assay [4] was Active. In addition, the Kapp in [5] worked out at 7.5 ×10⁵ /M. Also, it took 0.23 µM to reach half-maximal inhibition in assay [6] (IC50). The figures for the Activity in [9] and in assay [10] were above 90% and 59.3%, respectively.
Turning to `C[N+](C)(C)c1ccc(-c2c3nc(c(-c4ccc([N+](C)(C)C)cc4)c4ccc([nH]4)c(-c4ccc([N+](C)(C)C)cc4)c4nc(c(-c5ccc(C(F)(F)F)cc5)c5ccc2[nH]5)C=C4)C=C3)cc1`, the log10CFU/ml in assay [1] was determined as 5; in assay [3] it was 3.5. Further, the result in assay [11], in assay [2] and in assay [8] was inactive. Also, the Activity in [12] is 50%; in assay [10], 19.7%. Moreover, the result in assay [4] was Active. This compound also returned a Kapp in assay [5] of 6.7 ×10⁵ /M. Besides, the IC50 in [6] came to 0.16 µM.
